In paper PMC9535606 (Journal of Alzheimer's Disease Reports, 2022):

Experiments:
[1] = system: primary rat cortical neurons; test: 3-NP-induced neurotoxicity, cell survival by counting Hoechst-stained nuclei; format: cell-based; conditions: for Cell Survival (%): 0.5 mM for 24 h prior to 2.5 mM 3-NP for 24 h, Hoechst, % of control; for viability of cultured cortical neurons exposed to 3-NP: then 2.5 mM 3-NP 24 h
Procedure, shortened: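 E18 Sprague-Dawley rat cortical neurons (DIV 7–9) were pretreated with test compound for 24 h, then given 2.5 mM 3-NP for 24 h. Cells were fixed in 4% paraformaldehyde and stained with Hoechst 33342 (1:1000 in PBS, 5–15 min). Nuclei with normal morphology were counted. Survival (%) = mean surviving cells ÷ concurrent control × 100%.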

[2] = system: primary rat cortical neurons; test: 3-NP-induced cellular ROS, CellROX fluorescence; format: cell-based; conditions: for ROS level compared with 3-NP-vehicle-treated group: 0.5 mM for 24 h prior to 2.5 mM 3-NP, LiCl p < 0.001, SB p < 0.01, LiBen p < 0.0001
Procedure, shortened: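 Primary cortical cultures came from E18 Sprague-Dawley rat cortex and were used at DIV 7–9 (neuron-enriched). Cultures were pretreated with test compound (0, 0.5, 1 or 3 mM) for 24 h, then exposed to 2.5 mM 3-NP for another 24 h. CellROX Green reagent was added, cells were washed with PBS, and ROS were quantified as fluorescence (Ex 485/Em 520 nm), with confocal imaging.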

[3] = system: rat primary cortical neurons; test: Neurogenesis, BrdU/NeuN immunostaining after Aβ25-35; format: cell-based; conditions: p < 0.0001
Procedure, shortened: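 Aβ25-35 was pre-aggregated at 37 °C for 24 h and applied to E18 rat cortical cultures on coverslips for 2 days. Medium was then replaced with BrdU labelling solution plus test compound for 4 days at 37 °C. Cells were fixed in PFA, blocked in 2% BSA, permeabilised with 0.03% Triton X-100 and treated with 2 N HCl. They were stained for BrdU (1:250), NeuN (1:300) and Hoechst. Triple-positive cells were expressed as % of untreated control; mean ± SD, N=3, one-way ANOVA with Student-Newman-Keuls.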

[4] = system: APP/PS1 mice; test: Prepulse inhibition, sensorimotor gating; format: in vivo, mouse
Procedure, shortened: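 In APP/PS1 mice and WT littermates, test compound in 0.9% saline was given i.p. once daily from 5 months of age. The dose was 256 mg/kg/day for 5 months, then lowered to 200 mg/kg/day. Saline-vehicle groups served as controls. Behavioural testing took place at 5 (pre-dose), 7, 10 and 13 months of age.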

[5] = system: rat primary cortical neurons; test: Mitochondrial respiration, Seahorse XF Cell Mito Stress Test; format: cell-based; conditions: 3 mM
Procedure, shortened: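 Rat primary cortical neurons on XF96 plates were pretreated with test compound (3 mM) for 24 h. They were then moved to XF assay medium for 1 h at 37 °C without CO2. Oxygen consumption rate was recorded on an XF96 analyser with serial oligomycin, FCCP and rotenone/antimycin A injections. Basal respiration, ATP production, proton leak and spare capacity were derived; mean ± SD, N=3.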

[6] = system: WT mice; test: Chronic administration safety observations in WT mice; format: in vivo, mouse
Procedure, shortened: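 Wild-type littermates dosed i.p. once daily from 5 months of age for 8 months with test compound in 0.9% saline (n = 27) or saline vehicle (n = 23). Dose 256 mg/kg/day for 5 months, then 200 mg/kg/day. Barnes maze at 5, 7, 10 and 13 months, scored as probe-trial target-quadrant time over total exploring time. Body weight and survival followed to 16 months.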

[7] = system: rat primary cortical neurons; test: Aβ25-35-induced cytotoxicity, cell survival with or without MK-801; format: cell-based; conditions: for cell survival rate: 10 μM Aβ25-35 for 2 days, then 1 mM for 4 days; for protective effect against Aβ25-35 in the presence vs absence of MK-801: MK-801 10 μM, SB 1 mM, LiBen 0.5 and 1 mM
[8] = system: APP/PS1 mice; test: Amyloid plaque number in brain, Congo red staining; format: in vivo, mouse; conditions: APP/PS1 mice at 16 months of age, AD/LiBen vs AD/Veh; p < 0.05
[9] = system: rat primary cortical neuronal culture; test: Oxygen glucose deprivation; format: cell-based
Procedure, shortened: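 For OGD, rat cortical cultures were rinsed into glucose- and pyruvate-free Neurobasal-A and held 1 h at 37 °C/5% CO2. They were then kept under 95% N2/5% CO2 (about 1.0% O2) for 4 h. Test compound was present either for the whole 53 h (0–5 mM) or only for 48 h post-OGD (0–3 mM). Viability was measured by MTT as % of the normoxic untreated control.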

[10] = Pharmacokinetics of lithium in rat plasma after single oral dose; format: in vivo; conditions: same molarity
Procedure, shortened: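 Male Sprague-Dawley rats (240–260 g, n=6/group) were fasted overnight and given a single gavage dose in PBS. Doses were test compound 255.3 mg/kg or sodium benzoate 287.9 mg/kg plus Li2CO3 74.2 mg/kg (equimolar). Jugular blood was drawn from 0 to 24 h into heparinised tubes, and plasma was separated at 2500×g for 15 min at 4 °C. Plasma was digested overnight in 2–5% nitric acid, filtered, and lithium measured by ICP-MS; concentration-time plots were used; mean ± SD.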

[11] = US FDA and JECFA of WHO; cited from earlier work
[12] = 24 h, compared with SB or LiCl treatment

O=C(O)CC[N+](=O)[O-] [3-NP, 3-nitropropionic acid, reference compound]
neuronal cell death ([1]; 3-NP 2.5 mM alone): ~50% | ROS level (fluorescent intensity) increase compared to control ([2]; 3-NP 2.5 mM, 24 h, p < 0.05): 57.5%

O=C([O-])c1ccccc1.[Li+] [LiBen, lithium benzoate]
neurogenesis (BrdU+/NeuN+ cells) vs corresponding control ([3]; Aβ25-35 exposure, then 0.5 mM for 4 days): significantly improve neurogenesis | neurogenesis (BrdU+/NeuN+ cells) vs corresponding control ([3]; No Aβ25-35 exposure, 0.5 mM for 4 days): significantly improve neurogenesis | improvement of PPI deficit ([4]; APP/PS1 mice at 13 months of age): reached significant level | prepulse inhibition (PPI) ([4]; APP/PS1 mice, i.p. once daily from 5 months of age, tested at 7, 10, 13 months): normal PPI at all time points | ATP production [5, 12]: more reduction | proton leak [5, 12]: more reduction | spare respiratory capacity ([5]; 24 h pre-treatment): increasing tendency | basal oxygen consumption rate ([5]; 24 h pre-treatment, did not reach the significant level): reduced more basal oxygen consumption rate than the other treatment groups | body weight change during the experimental period ([6]; WT mice, chronic administration): without significant body weight change | survival ([6]; WT mice, chronic administration, termination time point of the experiment): at least 16 months | toxicity of chronic use ([6]; within the tested dose range (256, later 200 mg/kg/day i.p.)): did not display any toxicity | cell survival rate [7]: 85.1% | protective effect against Aβ25-35 in the presence vs absence of MK-801 [7]: no differences were observed | Cell Survival (%) [1]: 79.0% | viability of cultured cortical neurons exposed to 3-NP ([1]; LiBen 1 mM 24 h, p < 0.005 vs 3-NP alone): significantly increase | viability of cultured cortical neurons exposed to 3-NP ([1]; LiBen 3 mM 24 h, p < 0.001 vs 3-NP alone): significantly increase | viability of cultured cortical neurons in the absence of 3-NP ([1]; LiBen 1 or 3 mM, no 3-NP): the difference was not revealed | decrease in number of plaques in cortex [8]: 21.8% | decrease in number of plaques in hippocampus [8]: 27.8% | OGD-induced cell death / cell viability ([9]; 3 mM LiBen present for 53 hrs of the whole culture period): significantly recovered and comparable to the normoxia group | cell survival in normoxia group ([9]; 5 mM LiBen, 53 hrs): also reduced | neuroprotective property under OGD ([9]; 5 mM LiBen, 53 hrs): vanished | OGD-induced cell death ([9]; LiBen 0.3 to 3 mM added for 48 hrs post-OGD, vs 0 mM group): significantly alleviates OGD-induced cell death | AUC of lithium compared with the SB + Li2CO3 mixture group [10]: also higher | Cmax of lithium compared with the SB + Li2CO3 mixture group [10]: significantly higher | ROS level compared with 3-NP-vehicle-treated group [2]: much more significant

[Cl-].[Li+] [LiCl, lithium chloride, reference compound]
spare respiratory capacity ([5]; 24 h pre-treatment): less effective than LiBen | cell survival rate [7]: 74.0% | Cell Survival (%) [1]: 61.5% | ROS level compared with 3-NP-vehicle-treated group [2]: significant decreases

O=C([O-])c1ccccc1.[Na+] [SB, Sodium benzoate]
spare respiratory capacity ([5]; 24 h pre-treatment): less effective than LiBen | cell survival rate [7]: 70.7% | protective effect against Aβ25-35 in the presence vs absence of MK-801 [7]: blocked by MK-801 | Cell Survival (%) [1]: 67.1% | ROS level compared with 3-NP-vehicle-treated group [2]: significant decreases | acceptable daily intake level [11]: 5 mg/kg body weight
